We go through three compounds from ChEMBL document CHEMBL3044905, “Level of catechin, myricetin, quercetin and isoquercitrin in buckwheat (Fagopyrum esculentum Moench), changes of their levels during vegetation and their effect on the growth of selected weeds” (J Agric Food Chem, 2009).

What all share (assay type): functional, organism-based
Assay [1] has as its system Achillea millefolium. In words: Phytotoxic activity against Achillea millefolium assessed as inhibition of root growth at 22 +/-2 degC after 72 hr. In outline: (§1)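 Test solutions were made in 90% methanol and applied to filter paper in Petri dishes, with a methanol-only control. Concentrations ranged from 1 to 5000 or 10000 µmol, depending on the compound. After 72 h incubation, root and hypocotyl lengths were measured on at least three replicate plates per concentration. Percentage influence was calculated relative to a distilled-water control, and EC50 (µM) was reported with R2.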

Assay [2] concerns Plantago lanceolata. In words: Phytotoxic activity against Plantago lanceolata assessed as inhibition of root growth at 22 +/-2 degC after 72 hr. In outline:
as §1

In assay [3] the test system is Lolium perenne. In words: Phytotoxic activity against Lolium perenne (perennial ryegrass) assessed as inhibition of root growth at 22 +/-2 degC after 72 hr. In outline:
as §1

Assay [4] relates to Lolium perenne. In words: Phytotoxic activity against Lolium perenne (perennial ryegrass) assessed as inhibition of hypocotyl growth at 22 +/-2 degC after 72 hr. In outline:
as §1

The test system of assay [5] is Achillea millefolium. In words: Phytotoxic activity against Achillea millefolium assessed as inhibition of hypocotyl growth at 22 +/-2 degC after 72 hr. In outline:
as §1

For assay [6], the system named is Sinapis alba. In words: Phytotoxic activity against Sinapis alba assessed as inhibition of root growth at 22 +/-2 degC after 72 hr. In outline: as §1
Assay [7] has as its system Plantago lanceolata. The assay is described as follows: Phytotoxic activity against Plantago lanceolata assessed as inhibition of hypocotyl growth at 22 +/-2 degC after 72 hr. In outline:
as §1

In assay [8] the test system is Trifolium repens. In words: Phytotoxic activity against Trifolium repens assessed as inhibition of hypocotyl growth at 22 +/-2 degC after 72 hr. In outline: as §1
The subject of assay [9] is Amaranthus retroflexus. The assay is described as follows: Phytotoxic activity against Amaranthus retroflexus assessed as inhibition of root growth at 22 +/-2 degC after 72 hr. In outline:
as §1

Assay [10] has as its system Sinapis alba. The assay is described as follows: Phytotoxic activity against Sinapis alba assessed as inhibition of hypocotyl growth at 22 +/-2 degC after 72 hr. In outline:
as §1

For assay [11], the system named is Echinochloa crus-galli. The assay is described as follows: Phytotoxic activity against Echinochloa crus-galli (barnyard grass) assessed as inhibition of root growth at 22 +/-2 degC after 72 hr. In outline: as §1
For assay [12], the system named is Echinochloa crus-galli. In words: Phytotoxic activity against Echinochloa crus-galli (barnyard grass) assessed as inhibition of hypocotyl growth at 22 +/-2 degC after 72 hr. In outline:
as §1

The test system of assay [13] is Trifolium repens. In words: Phytotoxic activity against Trifolium repens assessed as inhibition of root growth at 22 +/-2 degC after 72 hr. In outline: as §1
Assay [14] relates to Amaranthus retroflexus. In words: Phytotoxic activity against Amaranthus retroflexus assessed as inhibition of hypocotyl growth at 22 +/-2 degC after 72 hr. In outline: as §1

One may read the EC50 as the concentration that produces a half-maximal response.

For the compound `Oc1cc(O)c2c(c1)O[C@H](c1ccc(O)c(O)c1)[C@@H](O)C2` [CIANIDANOL], the EC50 in [1] came to 472 µM; in assay [2], 0.055 mM; in assay [3], 377 µM; in assay [4], 120 µM; in [5], 527 µM; in assay [6], 0.445 mM. In addition, the EC50 in assay [7] was 0.36 mM; in [8], 169 µM; in assay [9], 2.83 mM; in [10], 0.78 mM; in assay [11], 0.362 mM; in assay [12], 0.148 mM. The EC50 in assay [13] was found to be 433 µM; in assay [14], 9.3 mM.
Regarding `O=c1c(O)c(-c2ccc(O)c(O)c2)oc2cc(O)cc(O)c12` [QUERCETIN], the EC50 in [3] turned out to be 273 µM; in assay [4], 183 µM; in assay [6], 7.05 mM; in assay [10], 12.8 mM.
With `O=c1c(O[C@@H]2O[C@H](CO)[C@@H](O)[C@H](O)[C@H]2O)c(-c2ccc(O)c(O)c2)oc2cc(O)cc(O)c12` [ISOQUERCETIN], the EC50 in [2] came to 54.5 mM; in assay [3] it was 90100 µM; in assay [4] it was 33800 µM; in assay [6], 5.91 mM; in assay [7], 37.1 mM; in [10], 9.56 mM. Further, the concentration for a half-maximal effect (EC50) came to 89.1 mM in [11] and 35.2 mM in assay [12].
